Consider one compound from ChEMBL document CHEMBL4725346, “Syntheses and Evaluation of New Bisacridine Derivatives for Dual Binding of G-Quadruplex and i-Motif in Regulating Oncogene c-myc Expression” (J Med Chem, 2020).

Calls of active or inactive are those of the source. The calls are words filed in the database; no cut-off is given here. A value given as a limit tells only on which side of the number the result lay.

The subject of data set [1] is Quadruplex DNA. The experiment in a line: Stabilization of 5'-FAM/3'-TAMRA labeled c-myc promoter G-quadruplex DNA FPu22T (unknown origin) assessed as change in melting temperature at 1 uM by FRET assay (reference value: 66.5 degreeC). Format: nucleic-acid assay. The essentials: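 FRET melting of dual FAM/TAMRA-labelled FPu22T annealed in 10 mM Tris-HCl pH 7.4 with KCl. Final 0.2 µM DNA with or without ligand. Excitation 470 nm, emission 530 nm, read every 1 °C over 37–99 °C on a real-time PCR cycler. ΔTm = Tm(DNA+ligand) − Tm(DNA).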

For data set [2], the system named is Quadruplex DNA. The experiment in a line: Stabilization of c-myc promoter G-quadruplex DNA Pu27 (unknown origin) by 1H NMR spectra analysis. Format: nucleic-acid assay. The essentials:
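1D ¹H NMR titration with water suppression at 25 °C on a 600 MHz spectrometer. DNA at 0.5 mM in 10% D₂O/90% H₂O: Pu27 in 10 mM Tris-HCl pH 7.4, Py33 in 1× BPES pH 6.4. Annealed at 95 °C for 5 min before titration; ligand stock in d₆-DMSO.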

The nature of data set [3]: Binding affinity to c-myc promoter i-motif DNA Py33 (unknown origin) at 20 uM by isothermal titration calorimetry. The essentials: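 ITC at 20 °C on degassed solutions. Cell held preformed DNA ([…]). Syringe held ligand in the same buffer (50 μM for Pu27, 20 μM for Py33). 28 injections of 10 μL at 4 min intervals. Heats of dilution from ligand-into-buffer runs subtracted before model fitting.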
(In general: Isothermal titration calorimetry measures the heat released or taken up as one component is titrated into another.)

The subject of data set [4] is SiHa. Description: Antiproliferative activity against human SiHa cells after 48 hrs by MTT assay. It counts as functional, cell-based. The essentials: (§1)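 Cells seeded at 5.0×10^3 per well, pre-incubated 12 h at 37 °C, 5% CO2, then exposed to compounds for 48 h; DMSO-only control. MTT (2.5 mg/mL) added for 4 h, formazan dissolved in DMSO, absorbance at 570 nm. Each dose tested in triplicate; IC50 from percentage survival relative to negative control.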

For a further data set, the system named is Huh-7. Description: Antiproliferative activity against human Huh-7 cells after 48 hrs by MTT assay. Format: functional, cell-based. As to conditions: Huh-7, 48 h. The essentials:
as §1

In data set [5] the test system is Quadruplex DNA. The experiment in a line: Binding affinity to c-myc wild-type promoter G-quadruplex/i-motif (unknown origin) expressed in human SiHa cells assessed as reduction in c-myc transcription by measuring decrease in ratio of renilla/firefly luciferase activity at 1/3 IC50 after 48 hrs by dual-luciferase reporter assay. Format: cell-based. The essentials:
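SiHa cells transfected with 200 ng psiCHECK2 plasmid carrying wild-type, mutant or deleted c-myc promoter. Compounds added 8 h after transfection, then incubated 48 h at 37 °C. Cells washed with ice-cold PBS; Renilla/firefly activity ratio read by dual-luciferase assay.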
For orientation: In a reporter assay the amount or activity of a reporter protein is the signal.

Data set [6] has as its system SiHa. Description: Inhibition of c-myc transcription in human SiHa cells harboring c-myc deleted promoter G-quadruplex/i-motif (unknown origin) assessed as decrease in ratio of renilla/firefly luciferase activity at 0.025 to 0.1 uM after 48 hrs by dual-luciferase reporter assay. It counts as functional, cell-based. As to conditions: dose microM 0.025-0.1, time 48.0 hrs. The essentials:
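Psicheck2 plasmid carrying deleted c-myc promoter (lacking NHE III₁ G/C-rich sequence), 200 ng, lipofected into SiHa cells. Compound added 8 h post-transfection, cells kept 48 h at 37 °C, washed with ice-cold PBS, then Renilla/Firefly luciferase activity ratio measured with a dual-luciferase kit.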

Data set [7] concerns Quadruplex DNA. Description: Binding affinity to c-myc promoter G-quadruplex/i-motif in human SiHa cells assessed as reduction in c-myc mRNA level at 5 uM incubated for 24 hrs by qRT-PCR analysis. It counts as cell-based. Also on record: scale not given: the % may be the effect or the level left. Background: Quantitative PCR measures a nucleic acid by following its amplification.

The subject of data set [8] is Quadruplex DNA. The experiment in a line: Binding affinity to c-myc promoter G-quadruplex/i-motif in human SiHa cells assessed as reduction in c-myc expression incubated for 24 hrs by Western blot analysis. It counts as cell-based. The essentials: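 SiHa cells treated 24 h at 0, 0.625, 1.25 and 2.5 μM, then lysed in buffer with 1 mM PMSF. Protein measured by BCA, equal loads run on 8% gel and blotted to PVDF. Probed with anti-c-MYC and anti-β-actin (loading control), HRP anti-rabbit secondary, chemiluminescence read-out.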

For data set [9], the system named is SiHa. The experiment in a line: Inhibition of colony formation in human SiHa cells at 0.5 to 2 uM incubated for 9 days by crystal violet staining. Format: functional, cell-based. As to conditions: dose microM 0.5-2, time 9.0 day. The essentials: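 SiHa cells seeded at 500/well, pre-cultured 24 h at 37 °C/5% CO₂, then treated 9 days with compound at several concentrations. Cells washed with PBS, fixed 10 min in ice-cold methanol, stained 30 min with 0.5% crystal violet, dried and photographed.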

Data set [10] relates to SiHa. The experiment in a line: Induction of cell cycle arrest in human SiHa cells assessed as accumulation of cells at G0/G1 phase at 0.15 uM after 24 hrs by propidium iodide staining based flow cytometry (reference value: 42.28%). It counts as functional.
Data set [11] has as its system SiHa. The experiment in a line: Induction of cell cycle arrest in human SiHa cells assessed as accumulation of cells at G2/M phase at 0.15 uM after 24 hrs by propidium iodide staining based flow cytometry (reference value: 29.71%). Format: functional.
For data set [12], the system named is SiHa. The experiment in a line: Induction of apoptosis in human SiHa cells assessed as early apoptotic cells at 2.4 uM after 24 hrs by annexin V/FITC-propidium iodide staining-based flow cytometric method ( Rvb = 0.3%). It counts as functional.
The subject of data set [13] is SiHa. Description: Induction of apoptosis in human SiHa cells assessed as necrotic cells at 2.4 uM after 24 hrs by annexin V/FITC-propidium iodide staining-based flow cytometric method ( Rvb = 0.1%). It counts as functional.
The subject of another data set is CA46. The experiment in a line: Induction of apoptosis in human CA46 cells at 0.6 to 2.4 uM after 24 hrs by propidium iodide staining based flow cytometry. It counts as functional, cell-based. As to conditions: dose microM 0.6-2.4, time 24.0 hrs.
The subject of data set [14] is SiHa. The experiment in a line: Antitumor activity against human SiHa cells xenografted in BALB/c nude mouse assessed as reduction in tumor weight at 15 mg/kg, ip administered once per 2 days for 18 days relative to control. It counts as functional. Also on record: scale not given: the % may be the effect or the level left. As to conditions: time 18 day. The essentials:
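SiHa tumor fragments from donor xenografts (grown to about 1,000 mm³) implanted in the underarm of female BALB/c nude mice; six per group. Dosed ip once every two days for 18 days, saline as negative control, cisplatin 0.2 mg/kg as positive control. Tumor volume = length × width²/2. Tumors weighed at sacrifice.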

Data set [15] is described as follows: Toxicity in BALB/c nude mouse xenografted with human SiHa cells assessed as effect on body weight at 15 mg/kg, ip administered once per 2 days for 18 days. As to conditions: in vivo, 432 h, time 18 day. It counts as organism-based. The essentials:
(§2)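 SiHa tumour fragments passaged from donor mice implanted in the underarm of female BALB/c nude mice (six per group). Compound given at 15 mg/kg ip once every two days for 18 days, with saline and cisplatin 0.2 mg/kg control groups. Body weight recorded every two days; at day 18 mice were sacrificed and organs weighed.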

Data set [16] can be described thus: Toxicity in BALB/c nude mouse xenografted with human SiHa cells assessed as effect on heart weight at 15 mg/kg, ip administered once per 2 days for 18 days. It counts as organism-based. As to conditions: in vivo, 432 h, time 18 day. The essentials:
as §2

Data set [17] can be described thus: Toxicity in BALB/c nude mouse xenografted with human SiHa cells assessed as effect on spleen weight at 15 mg/kg, ip administered once per 2 days for 18 days. Format: organism-based. As to conditions: in vivo, 432 h, time 18 day. The essentials: as §2

On to `Cc1ccc2nc3ccc(C)cc3c(NCCCNCCNCCCNc3c4cc(C)ccc4nc4ccc(C)cc34)c2c1`, for which, in the data set with Quadruplex DNA [1], the ΔTm is 9.9 °C. Further, the outcome in the data set with Quadruplex DNA [2] and in the data set on Quadruplex DNA [5] was Active. For the same compound, the equilibrium dissociation constant (Kd) in [3] was 650 nM. Further, the figures for the IC50 in the data set with SiHa [4] and in the data set with Huh-7 were 1220 nM and 160 nM, respectively. The outcome in the data set with SiHa [6] and with CA46 was inactive. Moreover, the Activity in the data set with Quadruplex DNA [7] was less than 92.7%; with Quadruplex DNA [8] it was “Dose-dependent effect”; with SiHa [10], 37.96%; in the data set on SiHa [11], 34.13%; in the data set on SiHa [12], 55.4%; in the data set with SiHa [13], 5.5%. The Activity with SiHa [14] is listed as 41.6%; in [15], “Non-Toxic”; in data set [16], “Non-Toxic”; in [17], “Non-Toxic”. Also, the inhibition entry in the data set with SiHa [9] was “Active”.

Usually ΔTm stands for the shift of the melting midpoint relative to a reference. As a reminder, the Kd is the equilibrium constant for the complex coming apart. For orientation: IC50 means the concentration that gives 50% inhibition.
